The values below come from ChEMBL document CHEMBL3600302, “A Ligand-Based Drug Design. Discovery of 4-Trifluoromethyl-7,8-pyranocoumarin as a Selective Inhibitor of Human Cytochrome P450 1A2” (J Med Chem, 2015).

Usually kinact stands for the maximal first-order rate at which the target is inactivated. One may read the Ki as a dissociation constant, usually derived from enzyme kinetics or from competition with a known ligand. As usually defined, the inhibition is the percentage by which the read-out fell short of the control. Lower therefore signals a response near the control.

Data set [1] deals with T1, Cytochrome P450 1A2 (Homo sapiens, UniProt P05177).
T1 sequence (P05177 whole entry): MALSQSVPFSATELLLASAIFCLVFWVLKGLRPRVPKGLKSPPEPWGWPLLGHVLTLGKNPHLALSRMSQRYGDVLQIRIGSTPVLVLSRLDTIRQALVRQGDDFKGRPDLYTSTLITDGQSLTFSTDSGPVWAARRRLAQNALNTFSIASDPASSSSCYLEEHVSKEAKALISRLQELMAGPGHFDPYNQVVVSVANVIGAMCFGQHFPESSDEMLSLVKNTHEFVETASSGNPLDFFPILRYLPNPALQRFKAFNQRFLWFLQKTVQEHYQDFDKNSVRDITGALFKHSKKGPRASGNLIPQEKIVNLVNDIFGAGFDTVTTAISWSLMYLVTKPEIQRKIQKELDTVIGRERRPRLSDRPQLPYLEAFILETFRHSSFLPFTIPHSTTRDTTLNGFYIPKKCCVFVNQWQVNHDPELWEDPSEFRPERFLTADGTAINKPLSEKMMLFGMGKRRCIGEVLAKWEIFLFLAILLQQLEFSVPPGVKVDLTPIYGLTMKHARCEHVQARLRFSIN
Kind of data set: Inhibition of human microsomal CYP1A2-dependent methoxyresorufin-O-demethylase activity measured over 6 mins by spectrofluorimetric analysis. Particulars: 0.1 h; call rule not given here. In a few lines: (§1)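 Microsomal P450 (final 5 nM) in 0.1 M potassium phosphate pH 7.6 with MgCl2 at 37 °C. Substrate final 5 µM: ethoxyresorufin for 1A1/1B1, methoxyresorufin for 1A2. […] Ki was taken as the x-intercept of Dixon plots (1/v0 vs [I]). Mean ± SD of three independent experiments. Selectivity ratios are ratios of these Ki.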

Data set [2] addresses T2, CYP1A2 (Homo sapiens, UniProt P05177).
T2 sequence (P05177 whole entry): T1 sequence (P05177 whole entry)
Kind of data set: Time-dependent inhibition of human microsomal CYP1A2-dependent methoxyresorufin-O-demethylase activity by spectrofluorimetric analysis in presence of NADPH regenerating solution. Particulars: human microsomal CYP1A2, probe methoxyresorufin (O-demethylation). The method, boiled down: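 1A2 MROD run with NADPH at 0.0125, 0.025, 0.05 and 0.1 µM inhibitor, product monitored continuously over 6 min. Activity at different times came from first derivatives of product curves, expressed as % of control remaining. KI and limiting kinact were derived from the resulting linear plot.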

The target of a further data set is T3, Cytochrome P450 1A1 (Homo sapiens, UniProt P04798).
T3 sequence (P04798 whole entry): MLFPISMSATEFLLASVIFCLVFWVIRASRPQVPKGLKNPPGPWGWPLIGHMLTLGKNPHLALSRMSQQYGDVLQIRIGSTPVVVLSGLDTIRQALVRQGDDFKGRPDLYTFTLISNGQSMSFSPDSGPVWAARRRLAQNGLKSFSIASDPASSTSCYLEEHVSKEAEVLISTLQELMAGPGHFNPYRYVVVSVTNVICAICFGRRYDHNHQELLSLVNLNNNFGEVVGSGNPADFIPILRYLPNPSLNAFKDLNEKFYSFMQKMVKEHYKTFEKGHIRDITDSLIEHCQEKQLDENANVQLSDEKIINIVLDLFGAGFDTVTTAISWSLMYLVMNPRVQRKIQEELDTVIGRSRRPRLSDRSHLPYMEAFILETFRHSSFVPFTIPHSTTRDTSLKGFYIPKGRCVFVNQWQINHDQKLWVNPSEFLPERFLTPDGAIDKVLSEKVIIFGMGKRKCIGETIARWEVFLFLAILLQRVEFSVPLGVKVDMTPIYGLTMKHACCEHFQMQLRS
Description: Inhibition of human microsomal CYP1A1-dependent ethoxyresorufin-O-deethylase activity at 10 nM measured over 6 mins by spectrofluorimetric analysis in absence of NADPH regenerating solution. The conditions noted are these: 0.1 h, 0.01 µM. The method, boiled down: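 Microsomal P450 in 0.1 M potassium phosphate pH 7.6 with MgCl2 and 10 nM inhibitor in DMSO, 2 mL final. Preincubated 5 min at 37 °C either with NADPH-regenerating solution, or without it, with NADPH then added at start. Reaction started with ethoxyresorufin (final 5 µM). Resorufin formation followed 6 min at 37 °C.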

The species entered for data set [3] is Homo sapiens. Description: Selectivity ratio of Ki for human microsomal CYP1A1 to Ki for human microsomal CYP1A2. The method, boiled down: as §1
Data set [4] concerns the target T1, Cytochrome P450 1A2. Description: Inhibition of human microsomal CYP1A2-dependent methoxyresorufin-O-demethylase activity by spectrofluorimetric analysis in presence of NADPH regenerating solution. In a few lines:
(§2)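 Microsomal P450 (final 5 nM) in 0.1 M potassium phosphate pH 7.6 with MgCl2 at 37 °C. Substrate final 5 µM: ethoxyresorufin for 1A1/1B1, methoxyresorufin for 1A2. Ki was taken as the x-intercept of Dixon plots (1/v0 vs [I]). Mean ± SD of three independent experiments. Selectivity ratios are ratios of these Ki.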

Data set [5] is filed under the species Homo sapiens. Kind of data set: Selectivity ratio of Ki for human microsomal CYP1B1 to Ki for human microsomal CYP1A2. The method, boiled down:
as §1

The next data set has as its target T4, Cytochrome P450 1B1 (Homo sapiens, UniProt Q16678).
T4 sequence (Q16678 whole entry): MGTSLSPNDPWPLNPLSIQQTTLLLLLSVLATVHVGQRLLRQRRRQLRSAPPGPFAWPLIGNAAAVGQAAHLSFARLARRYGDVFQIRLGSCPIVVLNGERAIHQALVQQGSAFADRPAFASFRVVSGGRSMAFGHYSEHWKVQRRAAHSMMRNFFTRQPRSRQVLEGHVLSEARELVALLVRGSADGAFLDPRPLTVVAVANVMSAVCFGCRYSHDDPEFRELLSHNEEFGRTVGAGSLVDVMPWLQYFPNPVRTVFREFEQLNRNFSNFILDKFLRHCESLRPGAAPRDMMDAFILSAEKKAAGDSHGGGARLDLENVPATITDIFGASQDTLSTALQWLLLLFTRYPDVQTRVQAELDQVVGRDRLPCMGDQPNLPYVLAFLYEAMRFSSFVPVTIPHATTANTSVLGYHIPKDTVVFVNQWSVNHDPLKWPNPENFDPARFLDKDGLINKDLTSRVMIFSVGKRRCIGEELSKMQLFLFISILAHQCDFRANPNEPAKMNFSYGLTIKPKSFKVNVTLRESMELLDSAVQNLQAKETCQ
Description: Inhibition of human microsomal CYP1B1-dependent ethoxyresorufin-O-deethylase activity by spectrofluorimetric analysis in presence of NADPH regenerating solution. The method, boiled down:
as §2

Data set [6] addresses T2, CYP1A2. Description: Inhibition of human microsomal CYP1A2-dependent methoxyresorufin-O-demethylase activity at 10 nM preincubated for 5 mins followed by NADPH regenerating solution and substrate addition measured over 6 mins by spectrofluorimetric analysis relative to control. The conditions noted are these: human microsomal CYP1A2, probe methoxyresorufin (O-demethylation).

With `Cc1cc2c(ccc3c(=O)cc(-c4ccccc4)oc32)o1`, the figures for the “inhibition (INH)” value at Cytochrome P450 1A2 [1] and on Cytochrome P450 1A1 were “Dose-dependent effect” and “Not Active”, respectively. In addition, the kinact on CYP1A2 [2] was 0.007 s⁻¹. Also, the Ratio Ki in the data set listed under Homo sapiens [3] is 14; in the data set listed under Homo sapiens [5] it was 6. For the same molecule, the Ki on Cytochrome P450 1A2 [4] was 30 nM; on Cytochrome P450 1B1, 180 nM. This molecule came in with an inhibition at 0.1 h, 0.01 µM against CYP1A2 [6] greater than 90%.
